Data taken from ChEMBL document CHEMBL3046823, “Insect muscarinic acetylcholine receptor: pharmacological and toxicological profiles of antagonists and agonists” (J Agric Food Chem, 2007).

Tests used:
Musca domestica [1] = experiment: Toxicity to Musca domestica (house fly) assessed as mortality at 25 ug/fly measured after 1 hr; type: functional
Outline: (§1)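 Insecticide-susceptible adult female Musca (~25 mg) received PPP (2.5 µg/fly in 0.5 µL acetone, abdominal ventrum), then 90 min at room temperature. The compound (active ingredient) was given by intrathoracic injection in 0.22 µL water or 25-50% Me2SO/water. Mortality was scored at 0.5, 1.0, 1.5, 2.5 and 24 h.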

Musca domestica [2] = experiment: Toxicity to Musca domestica (house fly) assessed as mortality at 25 ug/fly measured after 24 hr; type: functional; outline: as §1
Musca domestica [3] = experiment: Toxicity to Musca domestica (house fly) assessed as mortality at 75 ug/fly measured after 0.5 hr; type: functional; outline: as §1
Musca domestica [4] = experiment: Toxicity to Musca domestica (house fly) assessed as mortality at 25 ug/fly measured after 2.5 hr; type: functional; outline: as §1
Musca domestica [5] = experiment: Toxicity to Musca domestica (house fly) assessed as mortality at 75 ug/fly measured after 2.5 hr; type: functional; outline: as §1
Musca domestica [6] = experiment: Toxicity to Musca domestica (house fly) assessed as mortality at 25 ug/fly measured after 1.5 hr; type: functional; outline: as §1
Musca domestica [7] = experiment: Toxicity to Musca domestica (house fly) assessed as mortality at 75 ug/fly measured after 1 hr; type: functional; outline: as §1
[8] = molecular target: T1, Muscarinic acetylcholine receptor DM1 (Drosophila melanogaster, UniProt P16395); experiment: Displacement of [3H]QNB from Drosophila melanogaster mAChR by scintillation counting
T1 sequence (P16395 whole entry): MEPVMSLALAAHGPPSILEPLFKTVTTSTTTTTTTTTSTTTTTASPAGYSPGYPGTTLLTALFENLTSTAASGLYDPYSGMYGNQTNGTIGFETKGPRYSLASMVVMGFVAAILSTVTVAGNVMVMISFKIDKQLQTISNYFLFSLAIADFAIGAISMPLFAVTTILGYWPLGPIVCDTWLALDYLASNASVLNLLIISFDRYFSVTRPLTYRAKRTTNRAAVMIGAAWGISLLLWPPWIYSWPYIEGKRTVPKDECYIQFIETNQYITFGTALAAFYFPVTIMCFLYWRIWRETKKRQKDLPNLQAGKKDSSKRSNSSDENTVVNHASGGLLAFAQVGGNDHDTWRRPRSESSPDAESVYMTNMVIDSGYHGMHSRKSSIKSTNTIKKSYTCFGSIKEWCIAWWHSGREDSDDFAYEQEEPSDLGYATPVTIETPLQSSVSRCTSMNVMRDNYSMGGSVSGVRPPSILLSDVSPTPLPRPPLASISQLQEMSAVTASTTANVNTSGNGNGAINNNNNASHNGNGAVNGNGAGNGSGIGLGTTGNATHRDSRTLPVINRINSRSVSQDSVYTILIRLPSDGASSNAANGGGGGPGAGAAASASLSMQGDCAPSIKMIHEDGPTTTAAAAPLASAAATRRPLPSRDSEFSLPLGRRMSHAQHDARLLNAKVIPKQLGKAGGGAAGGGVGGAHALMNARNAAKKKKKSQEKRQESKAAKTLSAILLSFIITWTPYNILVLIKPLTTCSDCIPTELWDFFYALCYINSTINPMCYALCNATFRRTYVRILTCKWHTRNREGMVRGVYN

[9] = molecular target: T1, Muscarinic acetylcholine receptor DM1; experiment: Displacement of [3H]AF-DX 384 from Drosophila melanogaster mAChR by scintillation counting
Musca domestica [10] = experiment: Toxicity to Musca domestica (house fly) assessed as mortality at 25 ug/fly measured after 0.5 hr; type: functional; outline: as §1
Musca domestica [11] = experiment: Toxicity to Musca domestica (house fly) assessed as mortality at 75 ug/fly measured after 24 hr; type: functional; outline: as §1
Musca domestica [12] = experiment: Toxicity to Musca domestica (house fly) assessed as mortality at 75 ug/fly measured after 1.5 hr; type: functional; outline: as §1
Musca domestica [13] = experiment: Ex vivo inhibition of [3H]QNB binding in brain of Musca domestica (house fly) at 25 ug/fly measured after 0.5 hr; type: functional
Outline: (§2)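 Adult female houseflies pretreated with PPP (2.5 µg/fly, topical in acetone, 90 min), then dosed by intrathoracic injection in 0.22 µL water or 25-50% Me2SO/water. Heads were taken 0.5 or 24 h later and homogenized (50 per batch) in 50 mM sodium phosphate pH 7.4. Filtrate (~800 µg protein) was bound with 0.5 nM [3H]QNB, 60 min, 25 °C. Values are relative to vehicle-treated flies; 6−8 measurements over two experiments.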

Musca domestica [14] = experiment: Ex vivo inhibition of [3H]QNB binding in brain of Musca domestica (house fly) at 75 ug/fly measured after 24 hr; type: functional; outline: as §2
Musca domestica [15] = experiment: Ex vivo inhibition of [3H]QNB binding in brain of Musca domestica (house fly) at 25 ug/fly measured after 24 hr; type: functional; outline: as §2
Musca domestica [16] = experiment: Ex vivo inhibition of [3H]QNB binding in brain of Musca domestica (house fly) at 75 ug/fly measured after 0.5 hr; type: functional; outline: as §2
Musca domestica [17] = experiment: Toxicity to Musca domestica (house fly) assessed as mortality at 6.25 ug/fly measured after 0.5 hr; type: functional; outline: as §1
Musca domestica [18] = experiment: Toxicity to Musca domestica (house fly) assessed as mortality at 6.25 ug/fly measured after 1 hr; type: functional; outline: as §1
Musca domestica [19] = experiment: Toxicity to Musca domestica (house fly) assessed as mortality at 6.25 ug/fly measured after 2.5 hr; type: functional; outline: as §1
Musca domestica [20] = experiment: Toxicity to Musca domestica (house fly) assessed as mortality at 6.25 ug/fly measured after 24 hr; type: functional; outline: as §1
Musca domestica [21] = experiment: Toxicity to Musca domestica (house fly) assessed as mortality at 6.25 ug/fly measured after 1.5 hr; type: functional; outline: as §1
Musca domestica [22] = experiment: Toxicity to Musca domestica (house fly) assessed as mortality at 7.5 ug/fly measured after 1 hr; type: functional; outline: as §1
Musca domestica [23] = experiment: Toxicity to Musca domestica (house fly) assessed as mortality at 7.5 ug/fly measured after 2.5 hr; type: functional; outline: as §1
Musca domestica [24] = experiment: Toxicity to Musca domestica (house fly) assessed as mortality at 7.5 ug/fly measured after 24 hr; type: functional; outline: as §1
Musca domestica [25] = experiment: Toxicity to Musca domestica (house fly) assessed as mortality at 7.5 ug/fly measured after 0.5 hr; type: functional; outline: as §1
Musca domestica [26] = experiment: Toxicity to Musca domestica (house fly) assessed as mortality at 7.5 ug/fly measured after 1.5 hr; type: functional; outline: as §1
[27] = molecular target: Muscarinic acetylcholine receptor DM1 (Drosophila melanogaster) (UniProt P16395); experiment: Displacement of [3H]AF-DX 384 from Drosophila melanogaster mAChR at 100000 nM by scintillation counting
Muscarinic acetylcholine receptor DM1 (Drosophila melanogaster), sequence (P16395 whole entry): as above

[28] = molecular target: Muscarinic acetylcholine receptor DM1 (Drosophila melanogaster) (UniProt P16395); experiment: Displacement of [3H]QNB from Drosophila melanogaster mAChR at 100000 nM by scintillation counting
Musca domestica [29] = experiment: Ex vivo inhibition of [3H]QNB binding in brain of Musca domestica (house fly) at 7.5 ug/fly measured after 0.5 hr; type: functional; outline: as §2
Musca domestica [30] = experiment: Ex vivo inhibition of [3H]QNB binding in brain of Musca domestica (house fly) at 7.5 ug/fly measured after 24 hr; type: functional; outline: as §2

Compound	Activity (Musca domestica [1])	Activity (Musca domestica [2])	Activity (Musca domestica [3])	Activity (Musca domestica [4])	Activity (Musca domestica [5])	Activity (Musca domestica [6])	Activity (Musca domestica [7])	Ki [8]	Ki [9]	Activity (Musca domestica [10])	Activity (Musca domestica [11])	Activity (Musca domestica [12])	further results
CN1[C@@H]2CC[C@H]1C[C@@H](OC(=O)N1Cc3ccccc3NC1=O)C2	17%	0%	70%	0%	17%	10%	43%	640 nM	570 nM	23%	7%	23%	
Cc1noc(C2CN3CCC2CC3)n1 (centres undefined)	20%	3%	100%	3%	33%	13%	83%	1320 nM	1330 nM	47%	13%	60%	inhibition (INH) (Musca domestica [13]): 49%; inhibition (INH) (Musca domestica [14]): 16%; inhibition (INH) (Musca domestica [15]): 9%; inhibition (INH) (Musca domestica [16]): 80%
CCCN(CCC)CC1CCCCN1CCNC(=O)N1c2ccccc2C(=O)Nc2cccnc21 (centres undefined)								4.8 nM	6.1 nM				Activity (Musca domestica [17]): 30%; Activity (Musca domestica [18]): 3%; Activity (Musca domestica [19]): 3%; Activity (Musca domestica [20]): 3%; Activity (Musca domestica [21]): 3%
C[C@H](C1=C(CCN(C)C)Cc2ccccc21)c1ccccn1	70%	3%	100%	17%	97%	40%	100%	510 nM	660 nM	100%	23%	100%	inhibition (INH) (Musca domestica [13]): 41%; inhibition (INH) (Musca domestica [14]): 28%; inhibition (INH) (Musca domestica [15]): 0%; Activity (Musca domestica [22]): 0%; inhibition (INH) (Musca domestica [16]): 81%; Activity (Musca domestica [23]): 0%; Activity (Musca domestica [24]): 0%; Activity (Musca domestica [25]): 10%; Activity (Musca domestica [26]): 0%
CCOC(=O)c1c(C)[nH]c2ccc3c(c12)CN1CCc2cc(OC)ccc2C1O3 (centres undefined)	13%	13%		13%		13%		1030 nM	1430 nM	20%			
O=[N+]([O-])/N=C1\NCCN1Cc1ccc(Cl)nc1													inhibition [27]: 3%; inhibition [28]: 1%
C[N+]1(C)CCC(OC(=O)C(c2ccccc2)c2ccccc2)CC1.[I-] [4-DAMP]	47%	10%	100%	20%	60%	40%	67%	15 nM	18 nM	60%	33%	57%	inhibition (INH) (Musca domestica [29]): 79%; inhibition (INH) (Musca domestica [13]): 92%; inhibition (INH) (Musca domestica [15]): 59%; Activity (Musca domestica [22]): 10%; inhibition (INH) (Musca domestica [30]): 49%; Activity (Musca domestica [23]): 3%; Activity (Musca domestica [24]): 7%; Activity (Musca domestica [25]): 10%; Activity (Musca domestica [26]): 7%
Cc1ccc(C[N+](C)(C)C)o1 [5-METHYLFURMETHIODIDE]								14900 nM	12300 nM				
CC(=O)OC1CN2CCC1CC2 (centres undefined) [ACECLIDINE]	3%	0%	100%	3%	10%	3%	30%	130000 nM	114000 nM	33%	3%	27%	
CC#CCOC(=O)C1=CCCN(C)C1 [ARECAIDINE BUT-2-YNYL ESTER]	3%	3%	10%	3%	8%	3%	9%	1500 nM	1560 nM	3%	4%	9%	
C#CCOC(=O)C1=CCCN(C)C1 [ARECAIDINE PROPARGYL ESTER]	0%	0%	100%	0%	100%	0%	100%	4490 nM	5200 nM	17%	87%	100%	
CCOP(=O)(OCC)Oc1nc(Cl)c(Cl)cc1Cl [CHLORPHRIFOS OXON]								> 100000 nM	> 100000 nM				inhibition [27]: 29%; inhibition [28]: 17%
O=[N+]([O-])NC1=NCCN1Cc1ccc(Cl)nc1 [IMIDACLOPRID]								> 100000 nM	> 100000 nM				
COc1ccccc1CNCCCCCCNCCCCCCCCNCCCCCCNCc1ccccc1OC.Cl.Cl.Cl.Cl [METHOCTRAMINE HYDROCHLORIDE]	100%	100%		100%		100%		2850 nM	3860 nM	100%			Activity (Musca domestica [22]): 10%; Activity (Musca domestica [23]): 0%; Activity (Musca domestica [24]): 3%; Activity (Musca domestica [25]): 17%; Activity (Musca domestica [26]): 0%
C[N+]1(C)[C@@H]2CC[C@H]1C[C@@H](OC(=O)C(CO)c1ccccc1)C2.O=[N+]([O-])[O-] (some centres undefined) [METHYLATROPINE NITRATE]	7%	13%	23%	7%	20%	7%	23%	2.4 nM	1.8 nM	17%	7%	20%	
CCN(CC)CC1CCCCN1CC(=O)N1c2ccccc2C(=O)Nc2cccnc21 (centres undefined) [OTENZEPAD]								1220 nM	1380 nM				Activity (Musca domestica [17]): 17%; Activity (Musca domestica [18]): 10%; Activity (Musca domestica [19]): 10%; Activity (Musca domestica [20]): 3%; Activity (Musca domestica [21]): 10%
O=C1CCCN1CC#CCN1CCCC1 [OXOTREMORINE]								19400 nM	21500 nM				
CCOP(=O)(OCC)Oc1ccc([N+](=O)[O-])cc1 [PARAOXON]								> 100000 nM	> 100000 nM				inhibition [27]: 13%; inhibition [28]: 0%
CC[C@@H]1C(=O)OC[C@@H]1Cc1cncn1C [PILOCARPINE]	0%	0%	67%	0%	7%	0%	23%			3%	7%	10%	
CN1CCN(CC(=O)N2c3ccccc3C(=O)Nc3cccnc32)CC1 [PIRENZEPINE]	7%	7%	27%	7%	13%	7%	27%	430 nM	390 nM	20%	10%	20%	
Br.CN1[C@@H]2C[C@@H](OC(=O)[C@H](CO)c3ccccc3)C[C@H]1[C@@H]1O[C@@H]12.O.O.O [SCOPOLAMINE HYDROBROMIDE]	3%	3%	20%	3%	0%	3%	3%			10%	0%	0%	
